In ChEMBL document CHEMBL1133099, “Structure-property model for membrane partitioning of oligopeptides” (J Med Chem, 2000):
Residues, ends and D or L forms follow the SMILES beside them.

Legend:
Format in all cases: physicochemical
[1] = pKa1 values were determined by potentiometric titrations.; conditions: read-out: pKa1
[2] = Distribution coefficient between n-octanol and hanks buffered saline solution
Outline: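 Distribution between n-octanol and Hanks buffered saline at pH 7.4, measured by the shake-flask method.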

[3] = pKa2 values were determined by potentiometric titrations.; conditions: read-out: pKa2
[4] = Ionization constant (pKa1) values were determined by potentiometric titrations.; conditions: read-out: pKa1
[5] = Ionization constant (pKa2) values were determined by potentiometric titrations.; conditions: read-out: pKa2

**Q.** Which pKa [1] does the source give for `CC(=O)N[C@@H](CC(=O)O)C(=O)N[C@@H](CCC(N)=O)C(=O)N[C@@H](CC(C)C)C(=O)N[C@@H](Cc1ccccc1)C(N)=O` (Ac-DQLF-NH2) here?
**A.** The pKa was 3.97.

**Q.** What about the logD [2] of the same compound?
**A.** Its logD is greater than -2.5.

**Q.** Which logD [2] does the source give for `CC(=O)N[C@@H](Cc1ccccc1)C(=O)N1CCC[C@H]1C(=O)N[C@@H](Cc1ccccc1)C(=O)N[C@@H](Cc1ccc(O)cc1)C(N)=O` (Ac-FPFY-NH2) here?
**A.** Its logD is 1.64.

**Q.** Which logD [2] does the source give for `CC(=O)N[C@@H](Cc1ccc(O)cc1)C(=O)NCC(=O)NCC(=O)N[C@@H](CCC(N)=O)C(N)=O` (Ac-YGGQ-NH2) here?
**A.** The logD was -2.59.

**Q.** For `CC(=O)N[C@@H](Cc1ccccc1)C(=O)N[C@@H](CC(C)C)C(=O)N[C@H](C(=O)N(C)[C@@H](CC(C)C)C(N)=O)C(C)C` (HELM PEPTIDE1{[ac].F.L.V.[meL].[am]}$$$$V2.0), which logD [2] is on record?
**A.** The logD was 2.42.

**Q.** For `CC(=O)N[C@@H](Cc1ccccc1)C(=O)N[C@@H](CCC(N)=O)C(=O)N[C@@H](CCCCN)C(=O)N(C)[C@@H](CC(C)C)C(N)=O` (HELM PEPTIDE1{[ac].F.Q.K.[meL].[am]}$$$$V2.0), which pKa [3] is on record?
**A.** The pKa was 10.1.

**Q.** Which pKa [4] does the source give for `CC(=O)NCC(=O)N[C@@H](CC(C)C)C(=O)N[C@@H](CC(=O)O)C(=O)N(C)[C@@H](Cc1ccccc1)C(N)=O` (HELM PEPTIDE1{[ac].G.L.D.[meF].[am]}$$$$V2.0) here?
**A.** Its pKa is 3.93.

**Q.** With `CC(=O)NCC(=O)N(C)CC(=O)N[C@@H](CC(C)C)C(=O)N[C@@H](Cc1ccccc1)C(N)=O` (HELM PEPTIDE1{[ac].G.[Sar].L.F.[am]}$$$$V2.0) as the compound, how does the logD [2] read?
**A.** Its logD is 0.05.

**Q.** What does the source list for `CC(=O)NCC(=O)N(C)[C@@H](Cc1ccccc1)C(=O)N[C@@H](CCCCN)C(=O)N[C@@H](CC(=O)O)C(N)=O` (HELM PEPTIDE1{[ac].G.[meF].K.D.[am]}$$$$V2.0)?
**A.** pKa [5]: 10.3; pKa [4]: 3.78

**Q.** Which results are given for `CC(=O)N[C@@H](CCCCN)C(=O)N(C)CC(=O)N[C@@H](Cc1ccc(O)cc1)C(=O)N(C)[C@@H](CC(=O)O)C(N)=O` (HELM PEPTIDE1{[ac].K.[Sar].Y.[meD].[am]}$$$$V2.0)?
**A.** pKa [5]: 9.69; pKa [4]: 3.6

**Q.** Which logD [2] does the source give for `CC(=O)N[C@@H](CCCCN)C(=O)N(C)[C@@H](Cc1ccccc1)C(=O)NCC(=O)N(C)[C@@H](CC(C)C)C(N)=O` (HELM PEPTIDE1{[ac].K.[meF].G.[meL].[am]}$$$$V2.0) here?
**A.** The logD was -1.33.

**Q.** What about the pKa [3] of the same compound?
**A.** Its pKa is 9.94.

**Q.** Which logD [2] does the source give for `CC(=O)N[C@@H](CO)C(=O)N(C)[C@@H](Cc1ccccc1)C(=O)NCC(=O)NCC(N)=O` (HELM PEPTIDE1{[ac].S.[meF].G.G.[am]}$$$$V2.0) here?
**A.** Its logD is -1.51.
